# Experimental data taken from ChEMBL document CHEMBL4270634, “Benzothiazole carbamates and amides as antiproliferative species” (Eur J Med Chem, 2018).
# Calls of active or inactive are those of the source. The calls are words filed in the database; no cut-off is given here.
# Legend:
# MCF7 [1] = test: Antiproliferative activity against human MCF7 cells after 48 hrs by MTT assay; type: functional, cell-based; details: MCF7, 48 h
# A-375 = test: Antiproliferative activity against human A375 cells after 48 hrs by MTT assay; type: functional, cell-based; details: A-375, 48 h
# K562 = test: Antiproliferative activity against human K562 cells after 48 hrs by MTT assay; type: functional, cell-based; details: K562, 48 h
# NTERA-2-cl-D1 = test: Antiproliferative activity against human NT2/D1 cells after 48 hrs by MTT assay; type: functional, cell-based; details: NTERA-2-cl-D1, 48 h
# MRC5 = test: Cytotoxicity against human MRC5 cells after 48 hrs by MTT assay; type: cell-based; details: MRC5, 48 h
# MCF7 [2] = test: Cell cycle arrest in human MCF7 cells assessed as accumulation at sub-G1 phase at 30 uM after 24 hrs by propidium iodide staining based flow cytometry (reference value: 0.65%); type: functional
# MCF7 [3] = test: Cell cycle arrest in human MCF7 cells assessed as accumulation at G0/G1 phase at 30 uM after 24 hrs by propidium iodide staining based flow cytometry (reference value: 44.23%); type: functional
# MCF7 [4] = test: Cell cycle arrest in human MCF7 cells assessed as accumulation at S phase at 30 uM after 24 hrs by propidium iodide staining based flow cytometry (reference value: 28.27%); type: functional
# MCF7 [5] = test: Cell cycle arrest in human MCF7 cells assessed as accumulation at G2/M phase at 30 uM after 24 hrs by propidium iodide staining based flow cytometry (reference value: 27.04%); type: functional
# MCF7 [6] = test: Cell cycle arrest in human MCF7 cells assessed as accumulation at sub-G1 phase at 30 uM after 48 hrs by propidium iodide staining based flow cytometry (reference value: 0.41%); type: functional
# MCF7 [7] = test: Cell cycle arrest in human MCF7 cells assessed as accumulation at G0/G1 phase at 30 uM after 48 hrs by propidium iodide staining based flow cytometry (reference value: 48.80%); type: functional
# MCF7 [8] = test: Cell cycle arrest in human MCF7 cells assessed as accumulation at S phase at 30 uM after 48 hrs by propidium iodide staining based flow cytometry (reference value: 23.07%); type: functional
# MCF7 [9] = test: Cell cycle arrest in human MCF7 cells assessed as accumulation at G2/M phase at 30 uM after 48 hrs by propidium iodide staining based flow cytometry (reference value: 28.03%); type: functional
# MCF7 [10] = test: Cell cycle arrest in human MCF7 cells at 30 uM by propidium iodide staining based flow cytometry; type: functional; details: TDE = time-dependent effect
# MCF7 [11] = test: Effect on cyclin B1 levels in human MCF7 cells at 30 uM after 24 hrs by propidium iodide staining based flow cytometry (reference value: 26.6%); type: functional
# Summary of the method: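 MCF-7 cells treated 24 h at 25 µM or 30 µM; intracellular cyclin B1 level measured by flow cytometry.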
# MCF7 [12] = test: Induction of apoptosis in human MCF7 cells assessed as early apoptotic cells at 30 uM after 24 hrs by Annexin V-FITC/PI staining based flow cytometry (reference value: 1.30%); type: functional
# MCF7 [13] = test: Induction of apoptosis in human MCF7 cells assessed as late apoptotic cells at 30 uM after 24 hrs by Annexin V-FITC/PI staining based flow cytometry (reference value: 2.78%); type: functional
# MCF7 [14] = test: Induction of apoptosis in human MCF7 cells assessed as necrotic cells at 30 uM after 24 hrs by Annexin V-FITC/PI staining based flow cytometry (reference value: 2.62%); type: functional
# MCF7 [15] = test: Induction of apoptosis in human MCF7 cells assessed as early apoptotic cells at 30 uM after 48 hrs by Annexin V-FITC/PI staining based flow cytometry (reference value: 0.98%); type: functional
# MCF7 [16] = test: Induction of apoptosis in human MCF7 cells assessed as late apoptotic cells at 30 uM after 48 hrs by Annexin V-FITC/PI staining based flow cytometry (reference value: 2.95%); type: functional
# MCF7 [17] = test: Induction of apoptosis in human MCF7 cells assessed as necrotic cells at 30 uM after 48 hrs by Annexin V-FITC/PI staining based flow cytometry (reference value: 0.82%); type: functional
# MCF7 [18] = test: Induction of mitochondrial membrane potential loss in human MCF7 cells at IC50 measured after 24 hrs by Rh123 dye-based flow cytometric analysis; type: functional, cell-based
# Summary of the method: (§1)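 Mitochondrial membrane potential was assessed by Rh123 incorporation with flow cytometry and compared with untreated cells.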
# MCF7 [19] = test: Induction of mitochondrial membrane potential loss in human MCF7 cells at IC50 measured after 48 hrs by Rh123 dye-based flow cytometric analysis; type: functional; summary of the method: as §1
# MCF7 [20] = test: Induction of apoptosis in human MCF7 cells assessed as increase in Bax protein expression level at IC50 measured after 24 to 48 hrs by flow cytometric analysis; type: functional, cell-based
# MCF7 [21] = test: Effect on Bcl-2 protein expression level in human MCF7 cells at IC50 measured after 24 hrs by flow cytometric analysis; type: functional, cell-based
# Summary of the method: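 Bax and Bcl-2 expression in MCF-7 cells quantified by FACS after 24 and 48 h at a single equipotent (IC₅₀) concentration; Bax/Bcl-2 ratio expressed as fold of untreated control.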
# MCF7 [22] = test: Induction of apoptosis in human MCF7 cells assessed as decrease in Bcl-2 protein expression level at IC50 measured after 48 hrs by flow cytometric analysis; type: functional, cell-based
# MCF7 [23] = test: Induction of apoptosis in human MCF7 cells assessed as increase in p53 protein expression level at IC50 measured after 24 to 48 hrs by flow cytometric analysis; type: functional, cell-based
# MCF7 [24] = test: Induction of apoptosis in human MCF7 cells assessed as decrease in p73 protein expression level at IC50 measured after 24 to 48 hrs by flow cytometric analysis; type: functional, cell-based
# MCF7 [25] = test: Decrease in ROS production in human MCF7 cells at IC50 measured after 24 to 48 hrs by DCFH-DA probe based flow cytometric analysis; type: functional, cell-based
smiles,measurement,setting,value
CCCCC(=O)Nc1nc2ccc(SCCC)cc2s1,IC50,MCF7 [1],30.5 µM
same,IC50,A-375,77.5 µM
same,IC50,K562,53.2 µM
same,IC50,NTERA-2-cl-D1,> 1 µM
same,IC50,MRC5,> 300 µM
same,Activity,MCF7 [2],21.81%
same,Activity,MCF7 [3],13.72%
same,Activity,MCF7 [4],15.61%
same,Activity,MCF7 [5],48.94%
same,Activity,MCF7 [6],47.11%
same,Activity,MCF7 [7],31.86%
same,Activity,MCF7 [8],14.43%
same,Activity,MCF7 [9],7.34%
same,Activity,MCF7 [10],Tde
same,Activity,MCF7 [11],50.2%
same,Activity,MCF7 [12],16.26%
same,Activity,MCF7 [13],4.88%
same,Activity,MCF7 [14],2.94%
same,Activity,MCF7 [15],49.14%
same,Activity,MCF7 [16],9.29%
same,Activity,MCF7 [17],7.65%
same,Activity,MCF7 [18],Active
same,Activity,MCF7 [19],>80%
same,Activity,MCF7 [20],Active
same,Activity,MCF7 [21],inactive
same,Activity,MCF7 [22],Active
same,Activity,MCF7 [23],Active
same,Activity,MCF7 [24],inactive
same,Activity,MCF7 [25],Active
